Values after ≈ are worked out from the molar mass of the structure shown. Active and inactive are the calls of the source. The rule behind the calls is not given here.
Assays:
Human betaherpesvirus 5 [1] = assay: Antiviral activity against HCMV Davis in human embryonic lung cells; assay type: functional, organism-based
Huh-5-2 = assay: Cytotoxicity against human hepatoma Huh5-2 cells; assay type: functional
Outline: (§1)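 Cells seeded the day before, then given serial compound dilutions and left to proliferate 3 days at 37 °C. MDBK: 10^4/well in MEM-FCS. Huh 5-2: 5 × 10^3/well in complete DMEM. Cell number read by MTS/PMS. CC50 is the concentration inhibiting cell growth by 50%.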

[2] = tested on: Bovine viral diarrhea virus 1; assay: Antiviral activity against VP32947-resistant BVDV in MDBK cells; assay type: functional, organism-based; settings: Bovine viral diarrhea virus isolates and strains
Outline: (§2)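 MDBK cells seeded 20 × 10^3/well in MEM with 5% heat-inactivated FCS, confluent after 24 h; serial 3-fold compound dilutions added, then virus at MOI 0.5 (line 2: NADL F224S mutant). 5 days at 37 °C, then ethanol fixation and Giemsa staining. CPE scored microscopically 0–10 per well. EC50 by logarithmic interpolation; mean ± SD of at least three experiments.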

[3] = tested on: Human immunodeficiency virus 1; assay: Antiviral activity against HIV1 3B in MT4 cells; assay type: functional, organism-based
Human alphaherpesvirus 1 = assay: Antiviral activity against HSV1 KOS in E6SM cells; assay type: functional, organism-based
MDBK441 [4] = assay: Inhibition of BVDV NADL production in MDBK cells; assay type: functional, cell-based; settings: Bos taurus
Outline: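 Supernatants were titrated on MDBK cells seeded at 5 × 10^3/well (10–15% confluent). Cells were infected 24 h later with 10-fold serial dilutions and, after 4 days, ethanol-fixed and Giemsa-stained. CPE was read microscopically; titre by Reed–Muench, as CCID50/mL.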

MDBK441 [5] = assay: Selectivity index (CC50/EC50) for inhibition of VP32947-resistant BVDV in MDBK cells; assay type: functional
Outline: (§3)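 SI = CC50/EC50. EC50 comes from a 5-day Giemsa-stained CPE assay in MDBK cells at MOI 0.5; CC50 from a 3-day MTS/PMS proliferation assay. Means of at least three experiments. Line 10 uses the NADL F224S mutant.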

Coxsackievirus B4 = assay: Antiviral activity against coxsackie virus B4 in vero cells; assay type: functional, organism-based
MDBK441 [6] = assay: Inhibition of BVDV NADL RNA production in MDBK cells; assay type: functional, cell-based; settings: Bos taurus
Outline: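 Viral RNA came from supernatant, total cellular RNA by kit. One-step TaqMan RT-qPCR: UNG 50 °C 2 min; RT 60 °C 30 min; 95 °C 5 min; 40 cycles of 94 °C 20 s and 62 °C 1 min. Three replicate reactions per sample.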

Sindbis virus = assay: Antiviral activity against sindbis virus in vero cells; assay type: functional, organism-based
[7] = tested on: Respiratory syncytial virus; assay: Antiviral activity against respiratory syncytial virus […] in HeLa cells; assay type: functional, organism-based
[8] = tested on: Human immunodeficiency virus 2; assay: Antiviral activity against HIV2 ROD in MT4 cells; assay type: functional, organism-based
MDBK441 [9] = assay: Cytotoxicity against MDBK cells; assay type: functional; settings: Bos taurus; outline: as §1
[10] = tested on: Vesicular stomatitis virus; assay: Antiviral activity against vesicular stomatitis virus in E6SM cells; assay type: functional, organism-based
Human respirovirus 3 = assay: Antiviral activity against parainfluenza3 virus in vero cells; assay type: functional, organism-based
Human betaherpesvirus 5 [11] = assay: Antiviral activity against HCMV AD169 in human embryonic lung cells; assay type: functional, organism-based
Punta Toro virus = assay: Antiviral activity against Punta Toro virus in vero cells; assay type: functional, organism-based
[12] = tested on: Mammalian orthoreovirus 1; assay: Antiviral activity against Reovirus1 in vero cells; assay type: functional, organism-based
Vaccinia virus = assay: Antiviral activity against vaccinia virus in E6SM cells; assay type: functional, organism-based; settings: Orthopoxvirus vaccinia
Human alphaherpesvirus 2 = assay: Antiviral activity against HSV2 G in E6SM cells; assay type: functional, organism-based
MDBK441 [13] = assay: Selectivity index (CC50/EC50) for inhibition of BVDV NADL in MDBK cells; assay type: functional; outline: as §3
[14] = tested on: Bovine viral diarrhea virus 1; assay: Antiviral activity against BVDV NADL in MDBK cells; assay type: functional, organism-based; settings: Bovine viral diarrhea virus isolates and strains; outline: as §2

Cn1c2cc(N3CCN(c4ccccn4)CC3)c(N)cc2c(=O)c2c(O)cc(O)cc21
Activity (Human betaherpesvirus 5 [1]): inactive
CC50 (Huh-5-2): 21 µg/mL (≈ 50.3 µM)
EC50 [2]: 2.24 µg/mL (≈ 5.37 µM)
Activity [3]: inactive
Activity (Human alphaherpesvirus 1): inactive
EC50 (MDBK441 [4]): 2.01 µg/mL (≈ 4.81 µM)
Selectivity index (MDBK441 [5]): >45
Activity (Coxsackievirus B4): inactive
EC50 (MDBK441 [6]): 2.3 µg/mL (≈ 5.51 µM)
Activity (Sindbis virus): inactive
Activity [7]: inactive
Activity [8]: inactive
CC50 (MDBK441 [9]): > 100 µg/mL
Activity [10]: inactive
Activity (Human respirovirus 3): inactive
Activity (Human betaherpesvirus 5 [11]): inactive
Activity (Punta Toro virus): inactive
Activity [12]: inactive
Activity (Vaccinia virus): inactive
Activity (Human alphaherpesvirus 2): inactive
Selectivity index (MDBK441 [13]): >200

Cn1c2cc(Cl)c(N)cc2c(=O)c2c(O)cc(O)cc21
Activity (Human betaherpesvirus 5 [1]): inactive
Activity [3]: inactive
Activity (Human alphaherpesvirus 1): inactive
Activity (Coxsackievirus B4): inactive
Activity (Sindbis virus): inactive
Activity [7]: inactive
Activity [8]: inactive
CC50 (MDBK441 [9]): 5 µg/mL (≈ 17.2 µM)
Activity [10]: inactive
Activity (Human respirovirus 3): inactive
Activity (Human betaherpesvirus 5 [11]): inactive
Activity (Punta Toro virus): inactive
Activity [12]: inactive
Activity (Vaccinia virus): inactive
Activity (Human alphaherpesvirus 2): inactive
Selectivity index (MDBK441 [13]): 13

COc1cc(OC)c2c(=O)c3cc(N)c(Cl)cc3n(C)c2c1
Activity (Human betaherpesvirus 5 [1]): inactive
EC50 [14]: > 100 µg/mL
Activity [3]: inactive
Activity (Human alphaherpesvirus 1): inactive
Activity (Coxsackievirus B4): inactive
Activity (Sindbis virus): inactive
Activity [7]: inactive
Activity [8]: inactive
CC50 (MDBK441 [9]): > 100 µg/mL
Activity [10]: inactive
Activity (Human respirovirus 3): inactive
Activity (Human betaherpesvirus 5 [11]): inactive
Activity (Punta Toro virus): inactive
Activity [12]: inactive
Activity (Vaccinia virus): inactive
Activity (Human alphaherpesvirus 2): inactive
Selectivity index (MDBK441 [13]): 1

COc1cc(OC)c2c(=O)c3cc(N)c(N4CCN(c5ccccn5)CC4)cc3n(C)c2c1
Activity (Human betaherpesvirus 5 [1]): inactive
EC50 [14]: > 100 µg/mL
Activity [3]: inactive
Activity (Human alphaherpesvirus 1): inactive
Activity (Coxsackievirus B4): inactive
Activity (Sindbis virus): inactive
Activity [7]: inactive
Activity [8]: inactive
CC50 (MDBK441 [9]): > 100 µg/mL
Activity [10]: inactive
Activity (Human respirovirus 3): inactive
Activity (Human betaherpesvirus 5 [11]): inactive
Activity (Punta Toro virus): inactive
Activity [12]: inactive
Activity (Vaccinia virus): inactive
Activity (Human alphaherpesvirus 2): inactive
Selectivity index (MDBK441 [13]): 1

COc1cc(O)c2c(=O)c3cc([N+](=O)[O-])c(N4CCN(c5ccccn5)CC4)cc3n(C)c2c1
Activity (Human betaherpesvirus 5 [1]): inactive
EC50 [14]: > 100 µg/mL
Activity [3]: inactive
Activity (Human alphaherpesvirus 1): inactive
Activity (Coxsackievirus B4): inactive
Activity (Sindbis virus): inactive
Activity [7]: inactive
Activity [8]: inactive
CC50 (MDBK441 [9]): > 100 µg/mL
Activity [10]: inactive
Activity (Human respirovirus 3): inactive
Activity (Human betaherpesvirus 5 [11]): inactive
Activity (Punta Toro virus): inactive
Activity [12]: inactive
Activity (Vaccinia virus): inactive
Activity (Human alphaherpesvirus 2): inactive
Selectivity index (MDBK441 [13]): 1

COc1cc(OC)c2c(=O)c3cc([N+](=O)[O-])c(N4CCN(c5ccccn5)CC4)cc3n(C)c2c1
Activity (Human betaherpesvirus 5 [1]): inactive
EC50 [14]: 18 µg/mL (≈ 37.9 µM)
Activity [3]: inactive
Activity (Human alphaherpesvirus 1): inactive
Activity (Coxsackievirus B4): inactive
Activity (Sindbis virus): inactive
Activity [7]: inactive
Activity [8]: inactive
CC50 (MDBK441 [9]): > 100 µg/mL
Activity [10]: inactive
Activity (Human respirovirus 3): inactive
Activity (Human betaherpesvirus 5 [11]): inactive
Activity (Punta Toro virus): inactive
Activity [12]: inactive
Activity (Vaccinia virus): inactive
Activity (Human alphaherpesvirus 2): inactive
Selectivity index (MDBK441 [13]): >6

C[C@@]1(O)[C@H](O)[C@@H](CO)O[C@H]1n1cnc2c(N)ncnc21
EC50 [14]: 0.22 µg/mL (≈ 0.782 µM)
EC50 [2]: 0.37 µg/mL (≈ 1.32 µM)
Selectivity index (MDBK441 [5]): >38
CC50 (MDBK441 [9]): > 14 µg/mL
Selectivity index (MDBK441 [13]): >63

COc1cc(O)c2c(=O)c3cc(N)c(N4CCN(c5ccccn5)CC4)cc3n(C)c2c1
Activity (Human betaherpesvirus 5 [1]): inactive
Activity [3]: inactive
Activity (Human alphaherpesvirus 1): inactive
Activity (Coxsackievirus B4): inactive
Activity (Sindbis virus): inactive
Activity [7]: inactive
Activity [8]: inactive
CC50 (MDBK441 [9]): > 100 µg/mL
Activity [10]: inactive
Activity (Human respirovirus 3): inactive
Activity (Human betaherpesvirus 5 [11]): inactive
Activity (Punta Toro virus): inactive
Activity [12]: inactive
Activity (Vaccinia virus): inactive
Activity (Human alphaherpesvirus 2): inactive
Selectivity index (MDBK441 [13]): >25

CCCN(CCC)CCSc1n[nH]c2c3ccccc3nc-2n1
EC50 [14]: 0.009 µg/mL (≈ 0.0273 µM)
EC50 [2]: > 1 µg/mL
Selectivity index (MDBK441 [5]): 1
CC50 (MDBK441 [9]): > 1 µg/mL
Selectivity index (MDBK441 [13]): >111

COc1cc(O)c2c(=O)c3cc(N)c(Cl)cc3n(C)c2c1
Activity (Human betaherpesvirus 5 [1]): inactive
Activity [3]: inactive
Activity (Human alphaherpesvirus 1): inactive
Activity (Coxsackievirus B4): inactive
Activity (Sindbis virus): inactive
Activity [7]: inactive
Activity [8]: inactive
CC50 (MDBK441 [9]): > 33 µg/mL
Activity [10]: inactive
Activity (Human respirovirus 3): inactive
Activity (Human betaherpesvirus 5 [11]): inactive
Activity (Punta Toro virus): inactive
Activity [12]: inactive
Activity (Vaccinia virus): inactive
Activity (Human alphaherpesvirus 2): inactive
Selectivity index (MDBK441 [13]): >47

COc1cc(O)c2c(=O)c3cc([N+](=O)[O-])c(Cl)cc3n(C)c2c1
Activity (Human betaherpesvirus 5 [1]): inactive
EC50 [14]: > 83 µg/mL
Activity [3]: inactive
Activity (Human alphaherpesvirus 1): inactive
Activity (Coxsackievirus B4): inactive
Activity (Sindbis virus): inactive
Activity [7]: inactive
Activity [8]: inactive
CC50 (MDBK441 [9]): 83 µg/mL (≈ 248 µM)
Activity [10]: inactive
Activity (Human respirovirus 3): inactive
Activity (Human betaherpesvirus 5 [11]): inactive
Activity (Punta Toro virus): inactive
Activity [12]: inactive
Activity (Vaccinia virus): inactive
Activity (Human alphaherpesvirus 2): inactive
Selectivity index (MDBK441 [13]): 1

COc1cc(OC)c2c(=O)c3cc([N+](=O)[O-])c(Cl)cc3n(C)c2c1
Activity (Human betaherpesvirus 5 [1]): inactive
EC50 [14]: > 100 µg/mL
Activity [3]: inactive
Activity (Human alphaherpesvirus 1): inactive
Activity (Coxsackievirus B4): inactive
Activity (Sindbis virus): inactive
Activity [7]: inactive
Activity [8]: inactive
CC50 (MDBK441 [9]): > 100 µg/mL
Activity [10]: inactive
Activity (Human respirovirus 3): inactive
Activity (Human betaherpesvirus 5 [11]): inactive
Activity (Punta Toro virus): inactive
Activity [12]: inactive
Activity (Vaccinia virus): inactive
Activity (Human alphaherpesvirus 2): inactive
Selectivity index (MDBK441 [13]): 1
